Assay results from ChEMBL document CHEMBL4689842, “EUbOPEN Chemogenomics Library wave 1” (2021).

Tested on: U2OS
Experiment: Multiplex assay against U2OS
Type: toxicity, cell-based
Settings: human
In short: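 Imaging took place on a CQ1 microscope at 37°C and 5% CO2 once compound had been added to live cells stained at seeding with Hoechst33342, BioTracker Green Microtubule Cytoskeleton Dye, MitoTracker Red and Annexin V Alexa Fluor 680. CellPathfinder machine-learning gating classed cells as Hoechst high-intensity objects or normal cells, classed normal cells as having healthy, pyknosed or fragmented nuclei, and classed pyknosed cells as mitotic or apoptotic. Tubulin, mitochondrial-mass and membrane-permeability phenotypes are per cents of the healthy-nucleus cells.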

[1] = 12 h, 1 µM, compound concentration 1 uM, replicate 1
[2] = 12 h, 1 µM, compound concentration 1 uM, replicate 2
[3] = 12 h, 10 µM, compound concentration 10 uM, replicate 1
[4] = 12 h, 10 µM, compound concentration 10 uM, replicate 2
[5] = 24 h, 1 µM, compound concentration 1 uM, replicate 1
[6] = 24 h, 1 µM, compound concentration 1 uM, replicate 2
[7] = 24 h, 10 µM, compound concentration 10 uM, replicate 1
[8] = 24 h, 10 µM, compound concentration 10 uM, replicate 2
[9] = 48 h, 1 µM, compound concentration 1 uM, replicate 1
[10] = 48 h, 1 µM, compound concentration 1 uM, replicate 2
[11] = 48 h, 10 µM, compound concentration 10 uM, replicate 1
[12] = 48 h, 10 µM, compound concentration 10 uM, replicate 2

In the case of CNC(=O)c1ccc(Nc2nc(OC3CCCC3)c3c(-c4ccc5nc(C)oc5c4)c[nH]c3n2)c(OC)c1, the “Population Apoptotic (%)” value [1] was 36%, the “Population Fragmented Nuclei (%)” value [1] was 10% and the “Population Healthy Nuclei (%)” value [1] was 64%. The “Population Hoechst High Intensity Objects (%)” value [1] was 2%, the “Population Membrane Permeable-Phenotype (%)” value [1] was 58% and the “Population Mitochondria Different-Phenotype (%)” value [1] was 45%. For the same molecule, the “Population Mitotic Cells (%)” value [1] was 63%, the “Population Normal (%)” value [1] was 97% and the “Population Pyknosed Nuclei (%)” value [1] was 25%. The “Population Apoptotic (%)” value [2] was 30%, the “Population Fragmented Nuclei (%)” value [2] was 14% and the “Population Healthy Nuclei (%)” value [2] was 72%. For the same molecule, the “Population Hoechst High Intensity Objects (%)” value [2] was 6%, the “Population Membrane Permeable-Phenotype (%)” value [2] was 63% and the “Population Mitochondria Different-Phenotype (%)” value [2] was 40%. For the same molecule, the “Population Mitotic Cells (%)” value [2] was 70%, the “Population Normal (%)” value [2] was 93% and the “Population Pyknosed Nuclei (%)” value [2] was 13%. For the same molecule, the “Population Tubulin-Different-Phenotype (%)” value [2] was 100%, the “Population Apoptotic (%)” value [3] was 30% and the “Population Fragmented Nuclei (%)” value [3] was 1%. For the same molecule, the “Population Healthy Nuclei (%)” value [3] was 87%, the “Population Hoechst High Intensity Objects (%)” value [3] was 1% and the “Population Membrane Permeable-Phenotype (%)” value [3] was 62%. The “Population Mitochondria Different-Phenotype (%)” value [3] was 18%, the “Population Mitotic Cells (%)” value [3] was 70% and the “Population Normal (%)” value [3] was 98%. For the same molecule, the “Population Pyknosed Nuclei (%)” value [3] was 11%, the “Population Tubulin-Different-Phenotype (%)” value [3] was 90% and the “Population Apoptotic (%)” value [4] was 25%. The “Population Fragmented Nuclei (%)” value [4] was 22%, the “Population Healthy Nuclei (%)” value [4] was 72% and the “Population Hoechst High Intensity Objects (%)” value [4] was 22%. The “Population Membrane Permeable-Phenotype (%)” value [4] was 54%, the “Population Mitochondria Different-Phenotype (%)” value [4] was 26% and the “Population Mitotic Cells (%)” value [4] was 75%. The “Population Normal (%)” value [4] was 77%, the “Population Pyknosed Nuclei (%)” value [4] was 4% and the “Population Tubulin-Different-Phenotype (%)” value [4] was 65%. The “Population Apoptotic (%)” value [5] was 89%, the “Population Fragmented Nuclei (%)” value [5] was 12% and the “Population Healthy Nuclei (%)” value [5] was 8%. For the same molecule, the “Population Hoechst High Intensity Objects (%)” value [5] was 5%, the “Population Membrane Permeable-Phenotype (%)” value [5] was 92% and the “Population Mitochondria Different-Phenotype (%)” value [5] was 84%. The “Population Mitotic Cells (%)” value [5] was 10%, the “Population Normal (%)” value [5] was 94% and the “Population Pyknosed Nuclei (%)” value [5] was 79%. The “Population Tubulin-Different-Phenotype (%)” value [5] was 100%, the “Population Apoptotic (%)” value [6] was 60% and the “Population Fragmented Nuclei (%)” value [6] was 25%. For the same molecule, the “Population Healthy Nuclei (%)” value [6] was 48%, the “Population Hoechst High Intensity Objects (%)” value [6] was 11% and the “Population Membrane Permeable-Phenotype (%)” value [6] was 65%. For the same molecule, the “Population Mitochondria Different-Phenotype (%)” value [6] was 73%, the “Population Mitotic Cells (%)” value [6] was 40% and the “Population Normal (%)” value [6] was 88%. For the same molecule, the “Population Pyknosed Nuclei (%)” value [6] was 25%, the “Population Apoptotic (%)” value [7] was 43% and the “Population Fragmented Nuclei (%)” value [7] was 6%. For the same molecule, the “Population Healthy Nuclei (%)” value [7] was 73%, the “Population Hoechst High Intensity Objects (%)” value [7] was 1% and the “Population Membrane Permeable-Phenotype (%)” value [7] was 43%. The “Population Mitochondria Different-Phenotype (%)” value [7] was 18%, the “Population Mitotic Cells (%)” value [7] was 56% and the “Population Normal (%)” value [7] was 98%. For the same molecule, the “Population Pyknosed Nuclei (%)” value [7] was 20%, the “Population Tubulin-Different-Phenotype (%)” value [7] was 71% and the “Population Apoptotic (%)” value [8] was 62%. For the same molecule, the “Population Fragmented Nuclei (%)” value [8] was 23%, the “Population Healthy Nuclei (%)” value [8] was 67% and the “Population Hoechst High Intensity Objects (%)” value [8] was 14%. For the same molecule, the “Population Membrane Permeable-Phenotype (%)” value [8] was 30%, the “Population Mitochondria Different-Phenotype (%)” value [8] was 28% and the “Population Mitotic Cells (%)” value [8] was 37%. The “Population Normal (%)” value [8] was 85%, the “Population Pyknosed Nuclei (%)” value [8] was 8% and the “Population Tubulin-Different-Phenotype (%)” value [8] was 55%.
In the case of CN1C2CCC1CC(OC(c1ccc(F)cc1)c1ccc(F)cc1)C2.Cl (stereo not drawn), the “Population Apoptotic (%)” value [1] was 45%, the “Population Fragmented Nuclei (%)” value [1] was 8% and the “Population Healthy Nuclei (%)” value [1] was 80%. The “Population Hoechst High Intensity Objects (%)” value [1] was 4%, the “Population Membrane Permeable-Phenotype (%)” value [1] was 2% and the “Population Mitochondria Different-Phenotype (%)” value [1] was 11%. For the same molecule, the “Population Mitotic Cells (%)” value [1] was 54%, the “Population Normal (%)” value [1] was 95% and the “Population Pyknosed Nuclei (%)” value [1] was 10%. For the same molecule, the “Total Cell Count” value [1] was 223, the “Population Apoptotic (%)” value [2] was 100% and the “Population Fragmented Nuclei (%)” value [2] was 5%. For the same molecule, the “Population Healthy Nuclei (%)” value [2] was 92%, the “Population Hoechst High Intensity Objects (%)” value [2] was 2% and the “Population Membrane Permeable-Phenotype (%)” value [2] was 3%. For the same molecule, the “Population Mitochondria Different-Phenotype (%)” value [2] was 4%, the “Population Mitotic Cells (%)” value [2] was 0% and the “Population Normal (%)” value [2] was 97%. For the same molecule, the “Population Pyknosed Nuclei (%)” value [2] was 1%, the “Population Tubulin-Different-Phenotype (%)” value [2] was 8% and the “Total Cell Count” value [2] was 69. The “Population Apoptotic (%)” value [3] was 56%, the “Population Fragmented Nuclei (%)” value [3] was 15% and the “Population Healthy Nuclei (%)” value [3] was 68%. For the same molecule, the “Population Hoechst High Intensity Objects (%)” value [3] was 4%, the “Population Membrane Permeable-Phenotype (%)” value [3] was 4% and the “Population Mitochondria Different-Phenotype (%)” value [3] was 81%. The “Population Mitotic Cells (%)” value [3] was 43%, the “Population Normal (%)” value [3] was 95% and the “Population Pyknosed Nuclei (%)” value [3] was 15%. For the same molecule, the “Population Tubulin-Different-Phenotype (%)” value [3] was 54%, the “Total Cell Count” value [3] was 151 and the “Population Apoptotic (%)” value [4] was 80%. For the same molecule, the “Population Fragmented Nuclei (%)” value [4] was 8%, the “Population Healthy Nuclei (%)” value [4] was 78% and the “Population Hoechst High Intensity Objects (%)” value [4] was 6%. The “Population Membrane Permeable-Phenotype (%)” value [4] was 10%, the “Population Mitochondria Different-Phenotype (%)” value [4] was 89% and the “Population Mitotic Cells (%)” value [4] was 20%. For the same molecule, the “Population Normal (%)” value [4] was 93%, the “Population Pyknosed Nuclei (%)” value [4] was 13% and the “Population Tubulin-Different-Phenotype (%)” value [4] was 49%. The “Total Cell Count” value [4] was 78, the “Population Apoptotic (%)” value [5] was 50% and the “Population Fragmented Nuclei (%)” value [5] was 7%. For the same molecule, the “Population Healthy Nuclei (%)” value [5] was 84%, the “Population Hoechst High Intensity Objects (%)” value [5] was 3% and the “Population Membrane Permeable-Phenotype (%)” value [5] was 1%. The “Population Mitochondria Different-Phenotype (%)” value [5] was 6%, the “Population Mitotic Cells (%)” value [5] was 50% and the “Population Normal (%)” value [5] was 96%. The “Population Pyknosed Nuclei (%)” value [5] was 7%, the “Population Tubulin-Different-Phenotype (%)” value [5] was 3% and the “Total Cell Count” value [5] was 305. The “Population Apoptotic (%)” value [6] was 20%, the “Population Fragmented Nuclei (%)” value [6] was 3% and the “Population Healthy Nuclei (%)” value [6] was 90%. For the same molecule, the “Population Hoechst High Intensity Objects (%)” value [6] was 2%, the “Population Membrane Permeable-Phenotype (%)” value [6] was 4% and the “Population Mitochondria Different-Phenotype (%)” value [6] was 4%. The “Population Mitotic Cells (%)” value [6] was 80%, the “Population Normal (%)” value [6] was 97% and the “Population Pyknosed Nuclei (%)” value [6] was 6%. For the same molecule, the “Population Tubulin-Different-Phenotype (%)” value [6] was 8%, the “Total Cell Count” value [6] was 82 and the “Population Apoptotic (%)” value [7] was 62%. For the same molecule, the “Population Fragmented Nuclei (%)” value [7] was 15%, the “Population Healthy Nuclei (%)” value [7] was 65% and the “Population Hoechst High Intensity Objects (%)” value [7] was 7%. For the same molecule, the “Population Membrane Permeable-Phenotype (%)” value [7] was 0%, the “Population Mitochondria Different-Phenotype (%)” value [7] was 71% and the “Population Mitotic Cells (%)” value [7] was 37%. The “Population Normal (%)” value [7] was 92%, the “Population Tubulin-Different-Phenotype (%)” value [7] was 30% and the “Total Cell Count” value [7] was 196. For the same molecule, the “Population Apoptotic (%)” value [8] was 80%, the “Population Fragmented Nuclei (%)” value [8] was 16% and the “Population Healthy Nuclei (%)” value [8] was 64%. The “Population Hoechst High Intensity Objects (%)” value [8] was 3%, the “Population Membrane Permeable-Phenotype (%)” value [8] was 6% and the “Population Mitochondria Different-Phenotype (%)” value [8] was 78%. The “Population Mitotic Cells (%)” value [8] was 20%, the “Population Normal (%)” value [8] was 96% and the “Population Pyknosed Nuclei (%)” value [8] was 19%. For the same molecule, the “Population Tubulin-Different-Phenotype (%)” value [8] was 25%, the “Total Cell Count” value [8] was 107 and the “Population Apoptotic (%)” value [9] was 33%. The “Population Fragmented Nuclei (%)” value [9] was 6%, the “Population Healthy Nuclei (%)” value [9] was 87% and the “Population Hoechst High Intensity Objects (%)” value [9] was 1%. The “Population Membrane Permeable-Phenotype (%)” value [9] was 2%, the “Population Mitochondria Different-Phenotype (%)” value [9] was 6% and the “Population Mitotic Cells (%)” value [9] was 66%. The “Population Normal (%)” value [9] was 98%, the “Population Pyknosed Nuclei (%)” value [9] was 6% and the “Population Tubulin-Different-Phenotype (%)” value [9] was 5%. For the same molecule, the “Total Cell Count” value [9] was 477, the “Population Apoptotic (%)” value [10] was 0% and the “Population Fragmented Nuclei (%)” value [10] was 1%. For the same molecule, the “Population Healthy Nuclei (%)” value [10] was 97%, the “Population Hoechst High Intensity Objects (%)” value [10] was 2% and the “Population Membrane Permeable-Phenotype (%)” value [10] was 5%. The “Population Mitochondria Different-Phenotype (%)” value [10] was 16%, the “Population Mitotic Cells (%)” value [10] was 100% and the “Population Normal (%)” value [10] was 97%. The “Population Pyknosed Nuclei (%)” value [10] was 0%, the “Population Tubulin-Different-Phenotype (%)” value [10] was 7% and the “Total Cell Count” value [10] was 119. For the same molecule, the “Population Apoptotic (%)” value [11] was 64%, the “Population Fragmented Nuclei (%)” value [11] was 20% and the “Population Healthy Nuclei (%)” value [11] was 63%. The “Population Hoechst High Intensity Objects (%)” value [11] was 5%, the “Population Membrane Permeable-Phenotype (%)” value [11] was 1% and the “Population Mitochondria Different-Phenotype (%)” value [11] was 44%. For the same molecule, the “Population Mitotic Cells (%)” value [11] was 35%, the “Population Normal (%)” value [11] was 94% and the “Population Pyknosed Nuclei (%)” value [11] was 15%. For the same molecule, the “Population Tubulin-Different-Phenotype (%)” value [11] was 17%, the “Total Cell Count” value [11] was 249 and the “Population Apoptotic (%)” value [12] was 77%. For the same molecule, the “Population Fragmented Nuclei (%)” value [12] was 16%, the “Population Healthy Nuclei (%)” value [12] was 75% and the “Population Hoechst High Intensity Objects (%)” value [12] was 6%. For the same molecule, the “Population Membrane Permeable-Phenotype (%)” value [12] was 18%, the “Population Mitochondria Different-Phenotype (%)” value [12] was 56% and the “Population Mitotic Cells (%)” value [12] was 22%. For the same molecule, the “Population Normal (%)” value [12] was 93%, the “Population Pyknosed Nuclei (%)” value [12] was 7% and the “Population Tubulin-Different-Phenotype (%)” value [12] was 27%. For the same molecule, the “Total Cell Count” value [12] was 127.
